Reference: the EternaBench riboswitch data

Test system: MS2 coat protein
Assay: apparent Kd, MS2 coat protein; higher = weaker binding; RNA-MaP array; FMN 200 µM where present
Procedure, shortened: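 Designs on Illumina sequencing-chip clusters, transcribed by stalled E. coli RNA polymerase, were exposed to SNAP-549-labelled MS2 coat protein in doubling steps from 0.7 or 1.5 nM up to 3 µM, without and then with constant ligand. The buffer held 100 mM Tris-HCl pH 7.5, 80 mM KCl, 4 mM MgCl2, BSA, DTT, yeast tRNA and Tween-20. Apparent Kd values are medians of filtered per-cluster binding-curve fits to green signal normalised to red-channel RNA signal and control-cluster median Fmax.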

[1] = designed as: OFF switch for flavin mononucleotide, no ligand
[2] = ligand present: flavin mononucleotide, designed as: OFF switch for flavin mononucleotide
[3] = designed as: ON switch for flavin mononucleotide, no ligand
[4] = ligand present: flavin mononucleotide, designed as: ON switch for flavin mononucleotide

Sequence | apparent Kd [1] [nM] | apparent Kd [2] [nM] | apparent Kd [3] [nM] | apparent Kd [4] [nM]
UUUUUGUCAGGAUAUGAUUAGAUCUACUUCGGUAGAUCUAAUCAGAAGGGACAUGAGGAUCACCCAUGUAGUUU | 36.5 | 141 |  | 
ACGAAGAUACAGAAGGGUAAAUUAGUUAAUUAUAAUUUGGUUAUGCACUACAGGAUAUGUUAUACAUGAGGAUCACCCAUGUUC |  |  | 18.2 | 13.7
GUAGAGUAGUGAGGAUAUACGAGAUCGAUAGAUCGGCGAUCCAUUUAUACAUGAGGAUCACCCAUGUAGAAGGCACUUCUCUAC | 6.26 | 62.8 |  | 
ACCGGUGUAGGAUAUAUCUGGGAUGAAGAUGAUCCUGCUAAACAUGAGGAUCACCCAUGUAGAAGGAUGCCUGG | 83.6 | 178 |  | 
AUGCUAGUGUGAGGAUAUUAGACAUGAGGAUCACCCAUGUGUAAGAUCAUGACGAUCACGCAUGAUAAGAAGGUACAUUAGCAU | 54.6 | 99.7 |  | 
UUUGCAUUCCGAGGAUAUUCAUUUAAUGACUUCACAUGAGGAUCACCCAUGUGGCGCUUGCGCCGGGAGAAGGCGGUUUGCUUU |  |  | 25.6 | 24.1
UCAUAACAUGAGGAUCACCCAUGUGAGGAUAUGAUACUAUGUACUUCGGUACAUAGUAUCAGAAGGCACAUACU | 85 | 316 |  | 
CAGCUGAAUGUGAGGAUAUCUAGAGCUUCGGCUCUAGAGAAGGCACAUGAGGAUCACCCAUGUCUCAACAGCUG | 39.2 | 296 |  | 
CUUAUGUGAGGAUAUCAGUAGUGAUACGAUAGUAUUACUGCUGAGAAGGCACAUGAGGAUCACCCAUGUUCCUU | 26.1 | 51.9 |  | 
AAUCCACAUGAGGAUCACCCAUGUCAGGAUAUUGUUACUAGAGCGCACCUGUGUUCUACGAGAAGGGACUAAAC | 12 | 12.2 |  | 
GGCUCAUUUACAUUAAUGUGCAGACAGGAUAUCCACCGCGGUUCCUACAUGAGGAUCACCCAUGUGGAGAAGGGUCGCUAAUGG | 29.1 | 72.2 |  | 
CUGAGGUCAGGAUAUGCAUGGCGGGACUUGCGUCGUGGCGUGGAGAAGGGACAUGAGGAUCACCCAUGUGGAGC | 59.8 | 57 |  | 
AUACACACGACAGGAUAUGGAAUGUAAGCUCAGAGACAUGAGGAUCACCCAUGUACCUGUCUUGCCCAGAAGGGUCGCAAAAGA |  |  | 327 | 64.5
GAAAAACAUGAGGAUCACCCAUGUAAGGAUAUGCUGAAAAACACGGAAAAAACGUGCAGCAGAAGGUACAAAAG | 63.2 | 83.3 |  | 
UAUACACAUGAGGAUCACCCAUGUGAGGAUAUGUACAACAACCCGACGGUGUUGUUGUACAGAAGGCACAAAUA | 80.2 | 59.8 |  | 
GUCAGCUCGUGAGGAUAUACAACACUGCUUCGGCAGUGAAUUAAGAUCACAUGAGGAUCACCCAUGUAGAAGGCACGAGCUGAU | 17 | 325 |  | 
CACCCACAUGAGGAUCACCCAUGUGAGGAUAUGAUACUAUGUACUUCGGUACAUAGUAUCAGAAGGCACAGGUG | 32 | 106 |  | 
AGGGUUGUGCUAGGAUAUCCAGGUUUGCAACAAGGAGAAGGAGCACAUGAGGAUCACCCAUGUUCUCAAAGGCCAUGGCAAUAU | 12.4 | 56.3 |  | 
UUGGACGUCGUAAGAUAUGUAGGAUAUUCCUACAUGAGGAUCACCCAUGUUGACAUGGAAGAAGGACAGAAGGACGAUGUCCAU |  |  | 285 | 5.51

Sequence | apparent Kd [1] [nM] | apparent Kd [2] [nM] | apparent Kd [3] [nM] | apparent Kd [4] [nM]
AACAGUGCAAUAAUAAUAAGAUCUACAUGAGGAUCACCCAUGUAGGAUAUCGUCAGGAAUACUGACGAGAAGGACAUAGCACUG | 13.9 | 15.6 |  | 
CAGUACUGAGGAUAUACAUGAGGAUCACCCAUGUGUCUAAGGUAGGAUACUACCAUUAGUAGAAGGCAGUACUG | 12.4 | 18.1 |  | 
AAUGUGUCAGGAUAUUGUUAGUUUAGUUGUUUGUAUUAGUUCGAGAAGGGACAUGAGGAUCACCCAUGUUGUAA | 40.1 | 31.9 |  | 
CAAAACAUCUCCGUGUUUGUCGAACAUGAGGAUCACCCAUGUAGAAGGCGCUUCGCGUCGCGGAGCGAGGAUAUACGCUGGAUG | 11.4 | 86.3 |  | 
AGCAGACGAGGAUAUAGAUUUGUUAACAUGAGGAUCACCCAUGUGAUCGAUUAAUCAUAUUUAGAAGGUGUCUGCU | 37.7 | 154 |  | 
UGUGCGUUGAUCUUCGAUCGGUGUACAUGAGGAUCACCCAUGUAGGAUAUUCAAAGACGCAGAUAGGAGAAGGACAUCGGAUUU | 18.8 | 17 |  | 
UUUUUGUCAGGAUAUGAGUAGUAGAACAAUAGUACUACUACUCAGAAGGGACAUGAGGAUCACCCAUGUUCCUC | 15.2 | 54.1 |  | 
AAGGAUCGCACAGGAUAUCAUACAUGAGGAUCACCCAUGUCAGAAAACAAAUGAGAAGGGUGCGCAUUAAUUGCUUGUGAAGAA |  |  | 17.9 | 4.65
GCCAUCGCAUGAGGAUAUGCUCCGGUUUCCGGAGCAGAAGGCAUGUAAUAAGACAUGAGGAUCACCCAUGUAGUUAAGAUGGCA |  |  | 7.11 | 5.55
UGUGUGUGGCAGGAUAUUCCGGUCGUUGGUCGGGAAGAAGGGUCUACAUGAGGAUCACCCAUGUGACCGGUUGG | 25.6 | 26.2 |  | 
CGAUGUUAUGUCAGGAUAUGCGUUGCGAAAGCAAUGCAGAAGGGACAUGAGGAUCACCCAUGUCCUAACCAUCG | 12.3 | 25.1 |  | 
ACAUAGUUAGGAUAUGCUGCUCGUCACUUGCGUGAUGAGUAGCAGAAGGAACAUGAGGAUCACCCAUGUAAAAA | 28.3 | 25.5 |  | 
UAAAGACAUGAGGAUCACCCAUGUGAGGAUAUCGGAGGUGACGGAGCGUCGAGUUCGGCGAGAAGGCGCAGGAA | 81 | 53.9 |  | 
GGAUAGGACAGAGGAUAUACGUGCUAGAGAUACUAGCAAAAGUUCCUCACAUGAGGAUCACCCAUGUAGAAGGCUGUCCUAUCG | 65.5 | 214 |  | 
UGGUAGGGAGGAUAUCGGAGACCAAACAUGAGGAUCACCCAUGUGCCAUCCCGUGUAUCUUGAGAAGGUUCUACCA | 14.8 | 23.4 |  | 
ACUUAUGAAGGAUAUACUAGCGACAUGCGCUCAACACGCGCACAUGAGGAUCACCCAUGUAGAAGGUCAAACAU | 23.1 | 22.1 |  | 
CUGCUGGAGCUUUGCUUUAGUCGUACAUGAGGAUCACCCAUGUAGGAUAUGGUAGGCUUCGCUUACUAGAAGGAUAGAGUGGUC | 33.6 | 22.8 |  | 
UACCUAUUUAUGGUAUUUCAAUAUGAGGAUAUCAUUUAUUUAUACAUGAGGAUCACCCAUGUUACUGAGAAGGCAUAUUUAAUA |  |  | 11.4 | 6.01
AAGAAGCUCACAGGAUAUCAGUAUAUGCGAUCUAGCGUAUUAAUGAACUGCUGAGAAGGGUGAGACAUGAGGAUCACCCAUGUA |  |  | 23.3 | 62.2

Sequence | apparent Kd [1] [nM] | apparent Kd [2] [nM] | apparent Kd [3] [nM] | apparent Kd [4] [nM]
ACAAUAAACUAGAAGGUGGUGAUACAUGAGGAUCACCCAUGUAUAGUACUGAGGAUAUGGAUGAUUGAAGUGAAUAUCGUAGCA |  |  | 111 | 86
UCUUUACUGGUCAGGAUAUACAUUCGCUACUCUUUGUAGAAGGGACAUGAGGAUCACCCAUGUACUUUACAUUC | 17.9 | 18 |  | 
CUAUUGGCAGGAUAUGCUUUUUUAGACAUGAGGAUCACCCAUGUGAUGAAUUUUGGGUUUGCAGAAGGGCCUGAGU | 67.1 | 100 |  | 
UUACUCAUGUAAGGAUAUGCAGCCGUUUCGGCUGCAGAAGGUACUAUAAUACAUGAGGAUCACCCAUGUCUUUUUAAUUUAGAU |  |  | 195 | 77
CAUUAUUAUCGAGGAUAUCCUAUUGAAAUUCUGGGAGAAGGCGGACUCAACAUGAGGAUCACCCAUGUGGGACGGAUGCUAGGG | 22.9 | 20 |  | 
AACGUGUGAGGAUAUGCACGAGUGACAGGGAGGCUGUCACAGCAGAAGGUACAUGAGGAUCACCCAUGUGAAAU | 24.9 | 20.6 |  | 
UUUAUAAAGAUAGGAUAUAGUAUAAUAAUUUAAUUAGAAGGAUCACACAUGAGGAUCACCCAUGUAUGAGGAUCACCCAUGUAU | 20.4 | 21.1 |  | 
UUAUUGUGAGGAUAUCCAAUAUAUGACAUGAGGAUCACCCAUGUUUCCACUCGUACCUCCGGAGAAGGCACAGUUU | 31.2 | 24.1 |  | 
UUGGACGUCGUAGGAUAUGUAGGAUAUUCCUACAUGAGGAUCACCCAUGUUGACAUGGAAGAAGCACAGAAGGACGAUGUCCAU |  |  | 150 | 6.6
GCGAGCGUACUUGCAACAUGAGGAUCACCCAUGUUAACUGGACAGGAUAUGGUACCGUUUCGGUACCAGAAGGGUUCACUCAUG |  |  | 137 | 250
CUCGUGUGAGGAUAUGCGGGCGGGCGCGUUUGUGUUUGUUUGUAGAAGGUACAUGAGGAUCACCCAUGUGCUGG | 24 | 80.9 |  | 
UUUGCAUUCCGAGGAUAUUCAUAUAAUAAAUAAACAUGAGGAUCACCCAUGUGGCGAAAGCCUAGGGAGAAGGCGGUUUGCUUU |  |  | 139 | 25.7
GUUAACACAUGAGGAUAUGCUCGCAUUUCAAGAGCAGAAGGUAUGUCUAUAGACAUGAGGAUCACCCAUGUAUUUAUCAUUGAA |  |  | 274 | 52.6
GGUACUCAAAGAGUACCAAUACGAACAUGAGGAUCACCCAUGUAGGAUAUGCUACUCAAAGAGUAGCAGAAGGACAUGUGCCUA | 19.1 | 106 |  | 
GUAUGAGCGAUAGGAUAUACUGGGAUUGAAUGGGUAGAAGGAUUUCUUGUGGGAAAGACAUGAGGAUCACCCAUGUCGCGGACC |  |  | 255 | 165
AGAAACUACGAGAAGGACAUGUGGUCCAAAAUAAACAUGAGGAUCACCCAUGUAGGAUAUCGUAGUUUCAGGAUCGUGAGAUCA | 260 | 12.3 |  | 
GCCAUCGCAUGAGGAUAUGGCACCGUUUCGGUGCCAGAAGGCAUGUCAAAUGACAUGAGGAUCACCCAUGUAGUUAAGAUGGCC |  |  | 157 | 13
AACAGUACAGGAUAUACAUGAGGAUCACCCAUGUGACAAUUAAGUGGCGUACCACAAAGUAGAAGGGUACUGGA | 28.2 | 150 |  | 
